Laboratory results published in ChEMBL document CHEMBL1139403, “Syntheses and anti-depressant activity of 5-amino-1, 3, 4-thiadiazole-2-thiol imines and thiobenzyl derivatives” (2008).

Tests used:
Mus musculus [1] = assay: Antidepressant activity in albino mouse assessed as decrease in immobility time at 10 mg/kg, ip after 60 mins by forced-swimming test relative to untreated control; format: functional; parameters: scale not given: the % may be the effect or the level left; settings: route intraperitoneal
Summary of the method: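 Albino mice given 10 mg/kg ip; forced swim in a vertical Plexiglas cylinder of water at 25 °C for 15 min, immobility plateauing after 5–6 min; % immobility calculated; mice dried in a heated enclosure (32 °C) afterwards.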

Mus musculus [2] = assay: Neurotoxicity in albino mouse assessed as animal in lateral position at 10 mg/kg, ip administered 1 hr prior to ethanol challenge measured after 30 mins; format: functional; settings: route intraperitoneal

COc1ccc(/C=C/C(=N\c2nnc(SCc3ccccc3)s2)c2ccc(Cl)cc2)cc1
Activity (Mus musculus [1]): 77.99% | Activity (Mus musculus [2]): <50%

Clc1ccc(/C=C/C(=N\c2nnc(SCc3ccccc3)s2)c2ccc(Cl)cc2)cc1
Activity (Mus musculus [2]): <50%

COc1ccc(/C=C/C(=N\c2nnc(SCc3ccc(Cl)cc3)s2)c2ccc(Cl)cc2)cc1
Activity (Mus musculus [1]): 84.23% | Activity (Mus musculus [2]): <50%

Clc1ccc(/C=C/C(=N\c2nnc(SCc3ccc(Cl)cc3)s2)c2ccc(Cl)cc2)cc1
Activity (Mus musculus [1]): 87.57% | Activity (Mus musculus [2]): <50%

CN(C)CCCN1c2ccccc2CCc2ccccc21 [IMIPRAMINE]
Activity (Mus musculus [1]): 82% | Activity (Mus musculus [2]): <50%
